Results taken from ChEMBL document CHEMBL5107936, “Anti-amyloidogenic indolizino[3,2-c]quinolines as imaging probes differentiating dense-core, diffuse, and coronal plaques of amyloid-β” (RSC Med Chem, 2021).

Experiments:
HT-22 = experiment: Cytotoxicity against mouse HT-22 cells assessed as reduction in cell viability incubated for 18 hrs by MTT assay; format: toxicity, cell-based; conditions: ht-22, 18 h
[1] = target: Amyloid-beta precursor protein (Homo sapiens) (UniProt P05067); experiment: Inhibition of Amyloid beta (1 to 42 ) (unknown origin) aggregation assessed as fibrilization amyloid beta by measuring beta sheets at 1 to 50 uM incubated for 3 days by Thioflavin T based fluorescence assay; conditions: dose 1-50 µM, time 3.0 day
Amyloid-beta precursor protein (Homo sapiens), sequence (P05067 whole entry): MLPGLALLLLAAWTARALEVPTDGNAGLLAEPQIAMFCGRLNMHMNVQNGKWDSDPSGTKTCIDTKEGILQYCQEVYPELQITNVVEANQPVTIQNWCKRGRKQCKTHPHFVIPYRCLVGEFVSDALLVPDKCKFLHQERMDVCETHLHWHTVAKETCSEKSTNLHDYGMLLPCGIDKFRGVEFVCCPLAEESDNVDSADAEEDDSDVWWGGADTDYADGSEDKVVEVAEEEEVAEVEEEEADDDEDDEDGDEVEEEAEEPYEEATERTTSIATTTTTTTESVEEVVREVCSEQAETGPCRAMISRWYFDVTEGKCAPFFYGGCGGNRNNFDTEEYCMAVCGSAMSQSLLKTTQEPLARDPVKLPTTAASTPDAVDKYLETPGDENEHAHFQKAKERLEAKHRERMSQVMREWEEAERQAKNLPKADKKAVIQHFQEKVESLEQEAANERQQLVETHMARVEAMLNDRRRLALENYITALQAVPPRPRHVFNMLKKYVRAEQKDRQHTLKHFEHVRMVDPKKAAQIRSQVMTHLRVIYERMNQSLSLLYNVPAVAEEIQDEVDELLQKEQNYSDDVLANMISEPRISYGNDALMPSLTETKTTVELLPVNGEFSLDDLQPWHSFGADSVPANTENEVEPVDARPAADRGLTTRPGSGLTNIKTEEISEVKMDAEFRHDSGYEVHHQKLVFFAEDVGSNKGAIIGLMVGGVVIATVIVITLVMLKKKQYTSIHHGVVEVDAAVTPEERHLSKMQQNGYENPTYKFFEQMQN

[2] = target: Amyloid-beta precursor protein (Homo sapiens) (UniProt P05067); experiment: Inhibition of Amyloid beta (1 to 42 ) (unknown origin) disaggregation assessed as reduction in mature fibril at 50 uM preincubated with amyloid beta followed by compound addition and measured after 3 days by Thioflavin T based fluorescence assay; conditions: time 3.0 day
[3] = target: Amyloid-beta precursor protein (Homo sapiens) (UniProt P05067); experiment: Inhibition of Amyloid beta (1 to 42 ) (unknown origin) aggregation at 0.5 to 50 uM incubated for 3 days followed by incandescent lamp irradiation by photo-induced cross-linking of unmodified proteins method; conditions: dose 0.5-50 µM, time 3.0 day
In short: (§1)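 Cross-linked Aβ products resolved on gels, imaged by fluorescence scanning and by silver staining. Band area quantified by densitometry and normalized to the 3-day aggregates, set as 100%.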

[4] = target: Amyloid-beta precursor protein (Homo sapiens) (UniProt P05067); experiment: Inhibition of Amyloid beta (1 to 42 ) (unknown origin) disaggregation assessed as reduction in aggregation by measuring monomer band intensity at 0.5 to 50 uM incubated for 3 days followed by incandescent lamp irradiation by photo-induced cross-linking of unmodified proteins method; conditions: dose 0.5-50 µM, time 3.0 day; in short: as §1

Compound	Activity (HT-22)	also measured
c1ccc2c(-c3nc4ccccc4c4cc5ccccn5c34)cccc2c1	Toxic	
Clc1ccc(-c2nc3ccccc3c3cc4ccccn4c23)cc1	Toxic	
COc1cccc(-c2nc3ccccc3c3cc4ccccn4c23)c1	Toxic	
COc1ccc(-c2nc3ccccc3c3c(-c4ccc(F)cc4)c4ccccn4c23)cc1	Toxic	
COc1ccc(-c2nc3ccccc3c3cc4c(C)cccn4c23)cc1OC	Toxic	inhibition [1]: > 30%; inhibition [2]: 40%; inhibition [3]: 20%
COc1ccc(-c2nc3ccccc3c3cc4ccc(Br)cn4c23)cc1OC	Toxic	inhibition [1]: > 30%; inhibition [2]: 40%; inhibition [3]: 20%
COc1cc(OC)cc(-c2nc3ccccc3c3cc4c(C)cccn4c23)c1	Toxic	
Brc1ccc(C2Nc3ccccc3-c3cc4ccccn4c32)cc1 (stereo unspecified)	Toxic	
Cc1cccn2c1cc1c3ccccc3nc(-c3cc4ccccc4[nH]3)c12	Toxic	inhibition [1]: > 30%; inhibition [2]: 40%
COC(=O)c1c2c3ccccc3nc(-c3ccc[nH]3)c2n2ccccc12	Toxic	
Cc1ccc2cc3c4ccccc4nc(-c4cccc5ccccc45)c3n2c1	Toxic	
Brc1ccc(-c2nc3ccccc3c3cc4ccccn4c23)cc1	Toxic	
c1ccc(-c2nc3ccccc3c3cc4ccccn4c23)nc1	Toxic	
COc1cc(OC)cc(-c2ccc3cc4c5ccccc5nc(-c5cccc6ccccc56)c4n3c2)c1	Toxic	inhibition [1]: > 30%
COc1ccc(-c2nc3ccccc3c3cc4ccccn4c23)cc1	Toxic	
COc1cccc(-c2nc3ccccc3c3cc4c(C)cccn4c23)c1	Toxic	

Compound	Activity (HT-22)	also measured
COc1ccc(-c2nc3ccccc3c3cc4ccc(-c5cc(OC)cc(OC)c5)cn4c23)cc1	Toxic	
Cc1ccc(-c2nc3ccccc3c3cc4c(C)cccn4c23)cc1	Toxic	
Cc1cccn2c1cc1c3ccccc3nc(-c3cccc(F)c3)c12	Toxic	
COc1ccc(-c2nc3ccccc3c3c(I)c4ccccn4c23)cc1	Toxic	
CN(C)c1ccc(-c2nc3ccccc3c3cc4ccccn4c23)cc1	Toxic	inhibition [1]: > 30%; inhibition [2]: > 60%; inhibition [3]: 20%; inhibition [4]: 10%
Brc1ccc2cc3c4ccccc4nc(-c4ccco4)c3n2c1	Toxic	inhibition [1]: > 30%
Cc1cccn2c1cc1c3ccccc3nc(-c3ccco3)c12	Toxic	
COc1cc(OC)cc(-c2nc3ccccc3c3cc4ccccn4c23)c1	Toxic	
Cc1cccn2c1cc1c3ccccc3nc(-c3cccc4ccccc34)c12	Toxic	
c1ccc2cc(-c3nc4ccccc4c4cc5ccccn5c34)ccc2c1	Toxic	
Clc1ccc(-c2nc3ccccc3c3cc4ccccn4c23)s1	Toxic	
c1csc(-c2nc3ccccc3c3cc4ccccn4c23)c1	Toxic	
COc1ccc(-c2nc3ccccc3c3cc4ccccn4c23)cc1OC	Toxic	
c1ccc(-c2nc3ccccc3c3cc4ccccn4c23)cc1	Toxic	
Cc1cccn2c1cc1c3ccccc3nc(-c3cc4ccccc4o3)c12	Toxic	
CCOC(=O)c1c2c3ccccc3nc(-c3ccc(OC)c(OC)c3)c2n2ccccc12	Toxic	
